According to ChEMBL document CHEMBL1944590, “Synthesis of 3-phenylsulfonylmethyl cyclohexylaminobenzamide-derived antagonists of CC chemokine receptor 2 (CCR2)” (Bioorg Med Chem Lett, 2012):
Activity calls are given as the source filed them. The rule behind the calls is not given here.

molecular target: T1, C-C chemokine receptor type 2 (Homo sapiens, UniProt P41597); test: Displacement of [125I]MCP-1 from CCR2 in human PMBC; details: not given
Target sequence in this assay (P41597 whole entry): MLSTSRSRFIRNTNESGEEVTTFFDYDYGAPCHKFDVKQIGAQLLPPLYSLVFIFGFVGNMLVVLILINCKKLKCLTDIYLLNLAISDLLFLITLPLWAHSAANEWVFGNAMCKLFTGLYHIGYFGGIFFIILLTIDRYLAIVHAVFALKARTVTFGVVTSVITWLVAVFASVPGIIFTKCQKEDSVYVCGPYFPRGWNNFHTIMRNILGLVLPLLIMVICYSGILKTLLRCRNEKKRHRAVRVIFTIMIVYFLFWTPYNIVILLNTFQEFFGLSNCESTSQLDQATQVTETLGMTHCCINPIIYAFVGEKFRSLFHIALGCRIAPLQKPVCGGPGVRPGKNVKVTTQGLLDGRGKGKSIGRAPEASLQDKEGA

SMILES | IC50 [nM]
N[C@H]1CC[C@@H](NC(=O)CNC(=O)c2cccc(C(F)(F)F)c2)CC1 | 4100
CN[C@@H]1CC[C@H](NC(=O)CNC(=O)c2cccc(C(F)(F)F)c2)C[C@@H]1CS(=O)(=O)c1ccccc1 (racemic) | 180
CC(C)N(C)[C@@H]1CC[C@H](NC(=O)CNC(=O)c2cccc(C(F)(F)F)c2)C[C@H]1CS(=O)(=O)c1ccccc1 | 2900
CC(C)N[C@@H]1CC[C@H](NC(=O)CNC(=O)c2cccc(C(F)(F)F)c2)C[C@@H]1CS(=O)(=O)c1ccccc1 (racemic) | 12
CCCN[C@@H]1CC[C@H](NC(=O)CNC(=O)c2cccc(C(F)(F)F)c2)C[C@@H]1CS(=O)(=O)c1ccccc1 (racemic) | 54
CC(C)N[C@@H]1CC[C@H](NC(=O)CNC(=O)c2cccc(C(F)(F)F)c2)C[C@H]1CS(=O)(=O)c1ccccc1 | 310
CCCN(C)[C@@H]1CC[C@H](NC(=O)CNC(=O)c2cccc(C(F)(F)F)c2)C[C@@H]1CS(=O)(=O)c1ccccc1 (racemic) | 370
CCN[C@@H]1CC[C@H](NC(=O)CNC(=O)c2cccc(C(F)(F)F)c2)C[C@@H]1CS(=O)(=O)c1ccccc1 (racemic) | 27
CC(C)N(C)[C@H]1CC[C@@H](NC(=O)CNC(=O)c2cccc(C(F)(F)F)c2)CC1 | 72
N[C@@H]1CC[C@H](NC(=O)CNC(=O)c2cccc(C(F)(F)F)c2)C[C@H]1CS(=O)(=O)c1ccccc1 | 3700
O=C(CNC(=O)c1cccc(C(F)(F)F)c1)N[C@H]1CC[C@@H](N2CCCCC2)[C@@H](CS(=O)(=O)c2ccccc2)C1 (racemic) | 340
O=C(CNC(=O)c1cccc(C(F)(F)F)c1)N[C@H]1CC[C@@H](NC2CCC2)[C@@H](CS(=O)(=O)c2ccccc2)C1 (racemic) | 34
CC(C)N[C@@H]1CC[C@H](NC(=O)CNC(=O)c2cccc(C(F)(F)F)c2)[C@H](CS(=O)(=O)c2ccccc2)C1 | 5.2
CC(C)N[C@H]1CC[C@@H](NC(=O)CNC(=O)c2cccc(C(F)(F)F)c2)CC1 | 570
CC(C)N(C)[C@@H]1CC[C@H](NC(=O)CNC(=O)c2cccc(C(F)(F)F)c2)C[C@@H]1CS(=O)(=O)c1ccccc1 | 79
N[C@@H]1CC[C@H](NC(=O)CNC(=O)c2cccc(C(F)(F)F)c2)C[C@@H]1CS(=O)(=O)c1ccccc1 (racemic) | 59
CN(C)[C@@H]1CC[C@H](NC(=O)CNC(=O)c2cccc(C(F)(F)F)c2)C[C@@H]1CS(=O)(=O)c1ccccc1 (racemic) | 130
N[C@@H]1CC[C@H](NC(=O)CNC(=O)c2cccc(C(F)(F)F)c2)[C@H](CS(=O)(=O)c2ccccc2)C1 (racemic) | 37

molecular target: T1, C-C chemokine receptor type 2; test: Displacement of [125I]MCP-1 from CCR2 in human THP1 cells; format: cell-based, THP-1; details: not given
Summary of the method: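 Competition binding against [¹²⁵I]MCP-1 using THP-1 cells in place of peripheral blood mononuclear cells. IC50 typically given as the mean of two determinations.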
Target sequence in this assay (P41597 whole entry): as above

SMILES | IC50 [nM]
CC(C)N(C)[C@@H]1CC[C@H](NC(=O)CNC(=O)c2cc(C(F)(F)F)ccc2NC(=O)N2CCC2)C[C@@H]1CS(=O)(=O)c1ccccc1 (racemic) | 34
CC(C)N[C@@H]1CC[C@H](NC(=O)CNC(=O)c2cc(C(F)(F)F)ccc2NC(=O)N2CCC2)C[C@@H]1CS(=O)(=O)c1ccccc1 (racemic) | 6.6
CC(C)N(C)[C@@H]1CC[C@H](NC(=O)CNC(=O)c2cccc(C(F)(F)F)c2)C[C@@H]1CS(=O)(=O)c1ccccc1 (racemic) | 89
CCN[C@@H]1CC[C@H](NC(=O)CNC(=O)c2cc(C(F)(F)F)ccc2NC(=O)N2CCC2)C[C@@H]1CS(=O)(=O)c1ccccc1 (racemic) | 12

molecular target: C-C chemokine receptor type 5 (Homo sapiens, UniProt P51681); test: Displacement of [125I]MIP-1beta from CCR5; details: not given
Sequence (P51681 whole entry): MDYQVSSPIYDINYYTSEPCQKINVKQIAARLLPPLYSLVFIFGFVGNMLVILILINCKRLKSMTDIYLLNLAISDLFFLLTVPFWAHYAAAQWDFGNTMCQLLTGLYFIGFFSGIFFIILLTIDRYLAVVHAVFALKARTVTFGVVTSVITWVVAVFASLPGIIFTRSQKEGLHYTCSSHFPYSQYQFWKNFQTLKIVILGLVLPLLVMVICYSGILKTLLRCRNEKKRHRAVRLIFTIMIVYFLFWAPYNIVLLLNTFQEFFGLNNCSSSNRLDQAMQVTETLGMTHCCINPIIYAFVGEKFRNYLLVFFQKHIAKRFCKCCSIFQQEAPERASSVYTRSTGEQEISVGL

SMILES | IC50 [nM]
CC(C)N[C@@H]1CC[C@H](NC(=O)CNC(=O)c2cc(C(F)(F)F)ccc2NC(=O)N2CCC2)C[C@@H]1CS(=O)(=O)c1ccccc1 (racemic) | 810
N[C@@H]1CC[C@H](NC(=O)CNC(=O)c2cc(C(F)(F)F)ccc2NC(=O)N2CCC2)C[C@@H]1CS(=O)(=O)c1ccccc1 (racemic) | 7300

organism: Homo sapiens; test: Selectivity ratio of IC50 for CCR5 to IC50 for human CCR2; details: not given

SMILES | Ratio IC50
CC(C)N[C@@H]1CC[C@H](NC(=O)CNC(=O)c2cc(C(F)(F)F)ccc2NC(=O)N2CCC2)C[C@@H]1CS(=O)(=O)c1ccccc1 (racemic) | > 100

test system: not listed separately; test: Metabolic stability of the compound in human liver microsomes assessed as compound remaining at 0.5 uM aftet 10 mins; format: ADME, Microsome; details: read-out: Stability
Summary of the method: (§1)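 Test compound at 0.5 μM initial concentration incubated 10 min with human, rat or mouse liver microsomes. Stability expressed as percentage of parent compound remaining at the end of incubation.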

SMILES | remaining at 10 min, 0.5 µM [%]
CC(C)N[C@@H]1CC[C@H](NC(=O)CNC(=O)c2cccc(C(F)(F)F)c2)C[C@@H]1CS(=O)(=O)c1ccccc1 (racemic) | 4.4
CCCN[C@@H]1CC[C@H](NC(=O)CNC(=O)c2cccc(C(F)(F)F)c2)C[C@@H]1CS(=O)(=O)c1ccccc1 (racemic) | 11
CCN[C@@H]1CC[C@H](NC(=O)CNC(=O)c2cccc(C(F)(F)F)c2)C[C@@H]1CS(=O)(=O)c1ccccc1 (racemic) | 24
N[C@@H]1CC[C@H](NC(=O)CNC(=O)c2cccc(C(F)(F)F)c2)C[C@@H]1CS(=O)(=O)c1ccccc1 (racemic) | 100
N[C@@H]1CC[C@H](NC(=O)CNC(=O)c2cc(C(F)(F)F)ccc2NC(=O)N2CCC2)C[C@@H]1CS(=O)(=O)c1ccccc1 (racemic) | 70
CN(C)[C@@H]1CC[C@H](NC(=O)CNC(=O)c2cccc(C(F)(F)F)c2)C[C@@H]1CS(=O)(=O)c1ccccc1 (racemic) | 4.4

test system: not listed separately; test: Metabolic stability of the compound in rat liver microsomes assessed as compound remaining at 0.5 uM aftet 10 mins; format: ADME, Microsome; details: read-out: Stability; summary of the method: as §1

SMILES | remaining at 10 min, 0.5 µM [%]
CC(C)N[C@@H]1CC[C@H](NC(=O)CNC(=O)c2cccc(C(F)(F)F)c2)C[C@@H]1CS(=O)(=O)c1ccccc1 (racemic) | 0.9
CCCN[C@@H]1CC[C@H](NC(=O)CNC(=O)c2cccc(C(F)(F)F)c2)C[C@@H]1CS(=O)(=O)c1ccccc1 (racemic) | 8
CCN[C@@H]1CC[C@H](NC(=O)CNC(=O)c2cccc(C(F)(F)F)c2)C[C@@H]1CS(=O)(=O)c1ccccc1 (racemic) | 23
N[C@@H]1CC[C@H](NC(=O)CNC(=O)c2cccc(C(F)(F)F)c2)C[C@@H]1CS(=O)(=O)c1ccccc1 (racemic) | 57
N[C@@H]1CC[C@H](NC(=O)CNC(=O)c2cc(C(F)(F)F)ccc2NC(=O)N2CCC2)C[C@@H]1CS(=O)(=O)c1ccccc1 (racemic) | 71
CN(C)[C@@H]1CC[C@H](NC(=O)CNC(=O)c2cccc(C(F)(F)F)c2)C[C@@H]1CS(=O)(=O)c1ccccc1 (racemic) | 3.9

test system: not listed separately; test: Metabolic stability of the compound in mouse liver microsomes assessed as compound remaining at 0.5 uM aftet 10 mins; format: ADME, Microsome; details: read-out: Stability; summary of the method: as §1

SMILES | remaining at 10 min, 0.5 µM [%]
CC(C)N[C@@H]1CC[C@H](NC(=O)CNC(=O)c2cccc(C(F)(F)F)c2)C[C@@H]1CS(=O)(=O)c1ccccc1 (racemic) | 9.6
CCCN[C@@H]1CC[C@H](NC(=O)CNC(=O)c2cccc(C(F)(F)F)c2)C[C@@H]1CS(=O)(=O)c1ccccc1 (racemic) | 28
CCN[C@@H]1CC[C@H](NC(=O)CNC(=O)c2cccc(C(F)(F)F)c2)C[C@@H]1CS(=O)(=O)c1ccccc1 (racemic) | 25
N[C@@H]1CC[C@H](NC(=O)CNC(=O)c2cccc(C(F)(F)F)c2)C[C@@H]1CS(=O)(=O)c1ccccc1 (racemic) | 96
N[C@@H]1CC[C@H](NC(=O)CNC(=O)c2cc(C(F)(F)F)ccc2NC(=O)N2CCC2)C[C@@H]1CS(=O)(=O)c1ccccc1 (racemic) | 87
CN(C)[C@@H]1CC[C@H](NC(=O)CNC(=O)c2cccc(C(F)(F)F)c2)C[C@@H]1CS(=O)(=O)c1ccccc1 (racemic) | 4.3

molecular target: T1, C-C chemokine receptor type 2; test: Displacement of [125I]MCP-1 from CCR2 in human PMBC up to 2400 nM; details: not given
Summary of the method: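 Competition binding against [¹²⁵I]MCP-1 using human peripheral blood mononuclear cells at room temperature. IC50 typically given as the mean of two determinations (± standard deviation).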
Target sequence in this assay (P41597 whole entry, looked up): as the sequence (P41597 whole entry) above

SMILES | inhibition
CC(C)N(C)[C@H]1CC[C@@H](NC(=O)CNC(=O)c2cccc(C(F)(F)F)c2)C[C@H]1CS(=O)(=O)c1ccccc1 | inactive
